Source: ChEMBL document CHEMBL3352608, “Medicinal chemistry optimization of antiplasmodial imidazopyridazine hits from high throughput screening of a softfocus kinase library: part 2” (J Med Chem, 2014)
≈ marks a conversion by molar mass, not a printed value.

Tests used:
[1] = Aqueous solubility of the compound at pH 2; type: physicochemical; conditions: buffer
[2] = Aqueous solubility of the compound at pH 6.5; type: physicochemical; conditions: buffer
Liver microsome [3] = test: Metabolic stability in human liver microsomes assessed as compound remaining after 30 mins; type: ADME; conditions: 0.5 h
How it was run: (§1)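 One-point microsomal stability test: compound incubated 30 min with human, rat or mouse liver microsomes; percentage of parent remaining measured.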

Liver microsome [4] = test: Metabolic stability in rat liver microsomes assessed as compound remaining after 30 mins; type: ADME; conditions: 0.5 h; how it was run: as §1
Liver = test: Metabolic stability in mouse liver microsomes assessed as compound remaining after 30 mins; type: ADME; conditions: 0.5 h; how it was run: as §1
Plasmodium falciparum [5] = test: Antiplasmodial activity against Plasmodium falciparum K1 by [3H]hypoxanthine incorporation assay; type: functional, organism-based
How it was run: (§2)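 Modified [3H]-hypoxanthine incorporation assay on P. falciparum asexual cultures, chloroquine and artesunate as references in every run. IC50 values are means of ≥2 independent experiments; individual values mostly within 2-fold (maximum 3-fold).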

Plasmodium falciparum [6] = test: Antiplasmodial activity against Plasmodium falciparum NF54 by [3H]hypoxanthine incorporation assay; type: functional, organism-based; how it was run: as §2
CHO = test: Cytotoxicity against CHO cells; type: cell-based, Cricetulus griseus; conditions: chinese hamster
[7] = Selectivity index, ratio of IC50 for CHO cells to IC50 for Plasmodium falciparum; type: toxicity, cell-based; conditions: hamster, read-out: Ratio IC50
[8] = system: CHO cells (Cricetulus griseus); test: Cytotoxicity against Chinese hamster CHO cells
[9] = system: CHO cells (Cricetulus griseus); test: Selectivity index, ratio of IC50 for Chinese hamster CHO cells to IC50 for Plasmodium falciparum
[10] = target: Voltage-gated inwardly rectifying potassium channel KCNH2 (Homo sapiens, UniProt Q12809); test: Inhibition of human ERG channel by patch clamp technique
Plasmodium berghei = test: Antimalarial activity against Plasmodium berghei ANKA infected in mouse assessed as reduction in parasitemia at 50 mg/kg/day, po qd administered for 4 days relative to control; type: functional; set-up: Activity: scale not given: the % may be the effect or the level left
How it was run: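 Mice (n = 3) infected with GFP-transfected P. berghei ANKA; compound in HPMC suspension vehicle given orally once daily at 4, 24, 48 and 72 h after infection. Blood collected day 4 (96 h post-infection); parasitemia by flow cytometry (detection limit 0.1%). Activity = difference in mean % parasitemia between control and treated groups, as % of control.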

[11] = Plasma concentration in mouse infected with Plasmodium berghei ANKA at 50 mg/kg/day, po after 1 hr by HPLC analysis; type: ADME, organism-based; set-up: route oral
How it was run: (§3)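 P. berghei-infected mice dosed orally at 50 mg/kg daily for 4 days; blood sampled 1, 4 and 24 h after the first dose and analysed by HPLC for drug levels.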

[12] = Plasma concentration in mouse infected with Plasmodium berghei ANKA at 50 mg/kg/day, po after 4 hrs by HPLC analysis; type: ADME, organism-based; set-up: route oral; how it was run: as §3
[13] = Plasma concentration in mouse infected with Plasmodium berghei ANKA at 50 mg/kg/day, po after 24 hrs by HPLC analysis; type: ADME, organism-based; set-up: route oral; how it was run: as §3

Chain of Voltage-gated inwardly rectifying potassium channel KCNH2 (Q12809 whole entry): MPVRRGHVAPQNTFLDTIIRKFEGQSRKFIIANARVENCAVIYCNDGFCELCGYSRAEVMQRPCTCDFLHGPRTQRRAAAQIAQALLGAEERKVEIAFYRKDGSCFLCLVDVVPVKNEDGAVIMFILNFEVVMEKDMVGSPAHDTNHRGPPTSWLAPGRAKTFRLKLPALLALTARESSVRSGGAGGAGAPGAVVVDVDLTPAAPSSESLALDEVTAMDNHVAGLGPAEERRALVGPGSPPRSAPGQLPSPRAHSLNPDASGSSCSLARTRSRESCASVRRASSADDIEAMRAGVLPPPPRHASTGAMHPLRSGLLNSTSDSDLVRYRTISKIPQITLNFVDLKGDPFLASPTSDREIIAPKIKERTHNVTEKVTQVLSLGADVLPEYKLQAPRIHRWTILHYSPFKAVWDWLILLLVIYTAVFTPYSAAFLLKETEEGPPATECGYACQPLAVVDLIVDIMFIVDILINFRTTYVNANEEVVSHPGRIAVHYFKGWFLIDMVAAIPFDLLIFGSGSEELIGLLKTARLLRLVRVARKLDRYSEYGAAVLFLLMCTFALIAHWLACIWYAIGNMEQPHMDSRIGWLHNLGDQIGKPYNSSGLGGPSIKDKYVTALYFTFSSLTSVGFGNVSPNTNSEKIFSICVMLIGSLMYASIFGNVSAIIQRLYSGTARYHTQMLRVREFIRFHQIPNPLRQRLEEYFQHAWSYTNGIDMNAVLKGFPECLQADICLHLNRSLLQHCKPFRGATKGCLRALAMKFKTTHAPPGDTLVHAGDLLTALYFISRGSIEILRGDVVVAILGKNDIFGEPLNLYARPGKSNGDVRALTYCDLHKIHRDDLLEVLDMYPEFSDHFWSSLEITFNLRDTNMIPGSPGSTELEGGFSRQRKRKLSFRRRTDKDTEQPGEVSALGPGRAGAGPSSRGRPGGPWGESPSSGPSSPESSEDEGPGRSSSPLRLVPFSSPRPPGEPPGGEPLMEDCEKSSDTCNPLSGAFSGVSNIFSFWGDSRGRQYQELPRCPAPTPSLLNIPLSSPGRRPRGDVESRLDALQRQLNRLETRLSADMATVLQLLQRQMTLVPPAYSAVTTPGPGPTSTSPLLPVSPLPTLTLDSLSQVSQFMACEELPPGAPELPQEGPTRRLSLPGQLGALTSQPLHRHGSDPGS

Compound | solubility [1] [µM] | solubility [2] [µM] | Stability (Liver microsome [3]) | Stability (Liver microsome [4]) | Stability (Liver) | IC50 (Plasmodium falciparum [5]) [nM] | IC50 (Plasmodium falciparum [6]) [nM] | further results
CS(=O)(=O)c1ccc(-c2cnc3ccc(-c4cccc(C(=O)NCCO)c4)nn23)cc1 | > 200 | > 100 | Unstable | Unstable | Unstable |  |  | 
CS(=O)(=O)c1ccc(-c2cnc3ccc(-c4cncc(S(C)(=O)=O)c4)nn23)cc1 | < 5 | < 5 |  |  |  | 82 | 96 | 
CS(=O)(=O)c1ccc(-c2cnc3ccc(-c4cncc(C(F)(F)F)c4)nn23)cc1 | < 5 | < 5 |  |  |  |  | 1050 | 
CS(=O)(=O)c1ccc(-c2cnc3ccc(-c4ccnc(C(F)(F)F)c4)nn23)cc1 | 5.4 (≈ 2.26 µg/mL) | < 5 |  |  |  | 26 | 45 | Activity (CHO): Non-toxic; selectivity ratio [7]: > 1000; Activity [8]: Non-toxic; selectivity ratio [9]: > 1000
CS(=O)(=O)c1ccc(-c2cnc3ccc(-c4cncc(N)c4)nn23)cc1 | 174 (≈ 63.6 µg/mL) | 15 (≈ 5.48 µg/mL) |  |  |  | 55 | 69 | 
CS(=O)(=O)c1cccc(-c2ccc3ncc(-c4ccc(S(C)(=O)=O)nc4)n3n2)c1 | < 5 | < 5 |  |  |  | 9.9 | 12 | 
CS(=O)(=O)c1cccc(-c2ccc3ncc(-c4cncc(S(C)(=O)=O)c4)n3n2)c1 | 16 (≈ 6.86 µg/mL) | < 5 |  |  |  | 42 | 58 | 
CS(=O)(=O)c1cccc(-c2ccc3ncc(-c4ccc(N)nc4)n3n2)c1 | 192 (≈ 70.2 µg/mL) | < 5 |  |  |  | 19 | 23 | 
CS(=O)(=O)c1cncc(-c2ccc3ncc(-c4ccc(S(C)(=O)=O)nc4)n3n2)c1 | 52 (≈ 22.3 µg/mL) | 13 (≈ 5.58 µg/mL) |  |  |  | 610 | 808 | 
CS(=O)(=O)c1cncc(-c2ccc3ncc(-c4cncc(S(C)(=O)=O)c4)n3n2)c1 | 183 (≈ 78.6 µg/mL) | 53 (≈ 22.8 µg/mL) |  |  |  | 473 | 636 | 
CS(=O)(=O)c1cncc(-c2ccc3ncc(-c4ccc(S(=O)(=O)C5CC5)cc4)n3n2)c1 | < 5 | < 5 |  |  |  | 484 | 662 | 
C[S+]([O-])c1cccc(-c2ccc3ncc(-c4ccc(S(C)(=O)=O)cc4)n3n2)c1 (centres undefined) | 188 (≈ 77.4 µg/mL) | 157 (≈ 64.6 µg/mL) | Unstable | Unstable | Unstable | 36 | 39 | IC50 [10]: 4 µM; Activity (Plasmodium berghei): 99.8%; MSD (Plasmodium berghei): 14 days; concentration at 1 h [11]: 590 nM; concentration at 4 h [12]: 490 nM
CS(=O)(=O)c1ccc(-c2cnc3ccc(-c4cccc(S(=O)(=O)CCO)c4)nn23)cc1 | 190 (≈ 86.9 µg/mL) | 8.6 (≈ 3.93 µg/mL) |  |  |  |  | 2.2 | 
CS(=O)(=O)c1ccc(-c2cnc3ccc(-c4cccc(C(=O)N5CCC(O)CC5)c4)nn23)cc1 | > 200 | 178 (≈ 84.8 µg/mL) | Stable | Stable | Stable |  | 6.5 | 
CS(=O)(=O)c1cccc(-c2ccc3ncc(-c4ccc(S(=O)(=O)N5CCNCC5)cc4)n3n2)c1 | 166 (≈ 82.6 µg/mL) | 162 (≈ 80.6 µg/mL) | Unstable | Unstable | Unstable | 8.8 | 14 | 
C[S+]([O-])c1ccc(-c2cnc3ccc(-c4cccc(S(C)(=O)=O)c4)nn23)cc1 (centres undefined) | 207 (≈ 85.2 µg/mL) | 98 (≈ 40.3 µg/mL) | Stable | Stable | Stable |  | 6.5 | Activity (Plasmodium berghei): 99.7%; MSD (Plasmodium berghei): 14 days
CS(=O)(=O)c1cccc(-c2ccc3ncc(-c4ccc(C(=O)N5CCC(O)C5)cc4)n3n2)c1 (centres undefined) | 191 (≈ 88.3 µg/mL) | 177 (≈ 81.9 µg/mL) | Stable | Stable | Stable | 21 | 18 | IC50 [10]: > 33 µM; Activity (Plasmodium berghei): <40%; MSD (Plasmodium berghei): 4 days; concentration at 4 h [12]: < 10 nM; concentration at 24 h [13]: < 10 nM
CS(=O)(=O)c1cccc(-c2ccc3ncc(-c4ccc(S(=O)(=O)CCCN)cc4)n3n2)c1 | > 200 | 180 (≈ 84.7 µg/mL) | Stable | Stable | Stable | 9.4 | 11 | Activity (CHO): Non-toxic; selectivity ratio [7]: > 1000; Activity [8]: Non-toxic; selectivity ratio [9]: > 1000
C[S+]([O-])c1cccc(-c2ccc3ncc(-c4ccc(C(N)=O)cc4)n3n2)c1 (centres undefined) | 112 (≈ 42.2 µg/mL) | < 5 |  |  |  |  | 103 | 
C[S+]([O-])c1ccc(-c2cnc3ccc(-c4cccc([S+](C)[O-])c4)nn23)cc1 (centres undefined) | 205 (≈ 81.1 µg/mL) | 192 (≈ 75.9 µg/mL) | Unstable | Unstable | Unstable | 30 | 35 | IC50 [10]: 12 µM; Activity (Plasmodium berghei): 99.8%; MSD (Plasmodium berghei): 25 days; concentration at 1 h [11]: 2440 nM; concentration at 4 h [12]: 760 nM
CS(=O)(=O)c1cncc(-c2cnc3ccc(-c4cccc(S(=O)(=O)C5CC5)c4)nn23)c1 | 18 (≈ 8.18 µg/mL) | < 5 |  |  |  | 31 | 37 | 
CS(=O)(=O)c1ccc(-c2cnc3ccc(-c4cccc(S(=O)(=O)C5CC5)c4)nn23)cn1 | < 5 | < 5 |  |  |  | 2 | 3.3 | 
O=S(=O)(c1cccc(-c2ccc3ncc(-c4ccc(-c5nnn[nH]5)cc4)n3n2)c1)C1CC1 | < 5 | 183 (≈ 81.2 µg/mL) |  |  |  | 25 | 43 | IC50 [10]: > 33 µM; Activity (Plasmodium berghei): <40%; MSD (Plasmodium berghei): 4 days
NC(=O)c1ccc(-c2cnc3ccc(-c4cccc(S(=O)(=O)C5CC5)c4)nn23)cc1 | 6.3 (≈ 2.64 µg/mL) | < 5 |  |  |  | 1.2 | 1.5 | Activity (CHO): Non-toxic; selectivity ratio [7]: > 1000; Activity [8]: Non-toxic; selectivity ratio [9]: > 1000
CS(=O)(=O)c1cccc(-c2ccc3ncc(-c4ccc(C(=O)N5CCNCC5)cc4)n3n2)c1 |  |  | Stable | Stable | Stable |  |  | Activity (Plasmodium berghei): <40%; MSD (Plasmodium berghei): 4 days
CS(=O)(=O)c1cccc(-c2ccc3ncc(-c4ccc(C(=O)O)cc4)n3n2)c1 |  |  |  |  |  |  |  | Activity (CHO): Non-toxic; selectivity ratio [7]: > 1000; Activity [8]: Non-toxic; selectivity ratio [9]: > 1000
